Test results as given in ChEMBL document CHEMBL2321657, “In vitro efficiency of 9-(N-cinnamoylbutyl)aminoacridines against blood- and liver-stage malaria parasites” (Bioorg Med Chem Lett, 2013).

Key:
Plasmodium falciparum = assay: Antiplasmodial activity against ring stage of CQ-resistant Plasmodium falciparum W2 after 48 hrs by flow cytometric analysis; type: functional, organism-based; conditions: W2, 48 h
Plasmodium berghei [1] = assay: Ratio of primaquine IC50 to compound IC50 for liver stage of Plasmodium berghei; type: functional
Huh-7 = assay: Cytotoxicity against human HuH7 cells up to 5 uM after 48 hrs by cell confluence analysis; type: cell-based; conditions: huh-7, 48 h
Plasmodium berghei [2] = assay: Antiplasmodial activity against liver stage of Plasmodium berghei expressing GFP-Luc infected in HuH7 cells incubated at 1 hr prior to infection followed by compound replenisment at 24 hrs post-infection measured after 48 hrs by Alamar blue assay; type: functional, organism-based; conditions: Huh-7, in the assay text read “luciferase bioluminescence assay” for “Alamar blue assay”
Method in brief: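 Huh7 human hepatoma cells infected with firefly luciferase-expressing P. berghei sporozoites in the presence of compound. Liver-stage infection load read as bioluminescence of cell lysates 48 h after infection. Primaquine included as the liver-stage reference.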

| Compound | IC50 (Plasmodium falciparum) | Ratio IC50 (Plasmodium berghei [1]) | Activity (Huh-7) | IC50 (Plasmodium berghei [2]) |
| --- | --- | --- | --- | --- |
| O=C(/C=C/c1ccccc1)NCCCCNc1c2ccccc2nc2ccccc12 | 892 nM | – | – | – |
| Cc1ccc(/C=C/C(=O)NCCCCNc2c3ccccc3nc3ccccc23)cc1 | 225 nM | – | – | – |
| CC(C)c1ccc(/C=C/C(=O)NCCCCNc2c3ccccc3nc3ccccc23)cc1 | 126 nM | – | – | – |
| COc1ccc(/C=C/C(=O)NCCCCNc2c3ccccc3nc3ccccc23)cc1 | 138 nM | 3 | Non-toxic | 3200 nM |
| O=C(/C=C/c1cccc(F)c1)NCCCCNc1c2ccccc2nc2ccccc12 | 345 nM | – | – | – |
| O=C(/C=C/c1ccc(F)cc1)NCCCCNc1c2ccccc2nc2ccccc12 | 145 nM | – | Non-toxic | – |
| O=C(/C=C/c1cccc([N+](=O)[O-])c1)NCCCCNc1c2ccccc2nc2ccccc12 | 142 nM | – | – | – |
| CCN(CC)CCCC(C)Nc1ccnc2cc(Cl)ccc12 (stereo not drawn) [CHLOROQUINE] | – | – | – | > 15000 nM |
| COc1cc(NC(C)CCCN)c2ncccc2c1 (stereo not drawn) [PRIMAQUINE] | – | – | – | 8000 nM |
